Results published in ChEMBL document CHEMBL2321650, “Novel HldE-K inhibitors leading to attenuated Gram negative bacterial virulence” (J Med Chem, 2013).
≈ marks a conversion by molar mass, not a printed value. Calls of active or inactive are those of the source. The calls are words filed in the database; no cut-off is given here.

How the values were obtained:
[1] = system: Escherichia coli; assay: Antimicrobial activity against acrAB, tolC-deficient Escherichia coli str. K-12 substr. MG1655 after overnight incubation in presence of erythromycin; assay type: functional
Method in brief: (§1)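 Broth microdilution MIC in cation-adjusted MHB, final inoculum 5 × 10⁵ CFU/mL from early-to-log preculture; serial compound dilutions in 2% DMSO, overnight at 35 °C, growth scored visually. Each strain tested with and without erythromycin (1 μg/mL for K12 ΔacrAB ΔtolC, 8 μg/mL for K1 wild type, 1 μg/mL for K1 ΔtolC).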

[2] = Inhibition of Escherichia coli O18:K1 C7 hldE-K expressed in Escherichia coli BL21 using beta-heptose 7-phosphate as substrate incubated for 30 mins prior to substrate addition measured after 30 mins by luminescence assay
Method in brief: (§2)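 E. coli HldE (His-tagged, IPTG-induced, Ni-NTA-purified), 3 nM, preincubated 30 min at room temperature with inhibitor in Hepes pH 7.5, MnCl₂, KCl, 0.012% Triton-X100, DTT, MBP. Reaction with 0.2 μM heptose 7-phosphate and 0.2 μM ATP, 30 min at room temperature. Remaining ATP read by luciferase/luciferin luminescence; 6−10 concentrations fitted to a Langmuir model for IC50.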

[3] = system: Klebsiella pneumoniae; assay: Inhibition of Klebsiella pneumoniae ATCC 700603 hldE-K expressed in Escherichia coli BL21 using beta-heptose 7-phosphate as substrate incubated for 30 mins prior to substrate addition measured after 30 mins by luminescence assay; conditions: ATCC 700603, BL21
Method in brief: (§3)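 HldE kinase luminescence assay as for E. coli, with enzyme at 20 nM for K. pneumoniae, 20 nM for N. meningitidis and 10 nM for S. marcescens. Heptose 7-phosphate and ATP each at 0.2 μM; 30 min preincubation and 30 min reaction at room temperature.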

[4] = Inhibition of Serratia marcescens NEM017811 hldE-K expressed in Escherichia coli BL21 using beta-heptose 7-phosphate as substrate incubated for 30 mins prior to substrate addition measured after 30 mins by luminescence assay; method in brief: as §3
[5] = system: Escherichia coli; assay: Antimicrobial activity against tolC-deficient Escherichia coli O18:K1:H7 after overnight incubation in presence of erythromycin; assay type: functional; method in brief: as §1
[6] = system: Escherichia coli; assay: Antimicrobial activity against tolC-deficient Escherichia coli O18:K1:H7 after overnight incubation in absence of erythromycin; assay type: functional; method in brief: as §1
[7] = Inhibition of Escherichia coli O18:K1 C7 ribokinase expressed in Escherichia coli BL21 using D-ribose as substrate incubated for 30 mins prior to substrate addition measured after 30 mins by luminescence assay
Method in brief: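 Ribokinase run as the HldE kinase assay: purified E. coli ribokinase at 0.6 nM, 3 μM D-ribose, 3 μM ATP. Inhibitor preincubated 30 min, reaction run 30 min at room temperature, luciferase luminescence read-out, IC50 from 6−10 concentrations.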

[8] = system: Escherichia coli; assay: Antimicrobial activity against acrAB, tolC-deficient Escherichia coli str. K-12 substr. MG1655 after overnight incubation in absence of erythromycin; assay type: functional; method in brief: as §1
[9] = Inhibition of Neisseria meningitidis 2C43 hldE-K expressed in Escherichia coli BL21 using beta-heptose 7-phosphate as substrate incubated for 30 mins prior to substrate addition measured after 30 mins by luminescence assay; method in brief: as §3
[10] = system: Escherichia coli; assay: Antimicrobial activity against hldE-deficient Escherichia coli O18:K1:H7 after overnight incubation; assay type: functional
[11] = system: Escherichia coli; assay: Antimicrobial activity against wild type Escherichia coli O18:K1:H7 after overnight incubation; assay type: functional; method in brief: as §1
[12] = system: HepG2; assay: Cytotoxicity against human HepG2 cells after overnight incubation by one cell proliferation assay; assay type: cell-based
Method in brief: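 HepG2 cells at 2 × 10⁴ per well in EMEM with 10% FBS, grown overnight at 37 °C in 5% CO₂. Medium then replaced by compound dilutions in medium with 2% DMSO for overnight incubation. Viability read by CellTiter Aqueous One MTS absorbance at 490 nm.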

[13] = system: Escherichia coli; assay: Antimicrobial activity against acrAB, tolC-deficient Escherichia coli str. K-12 substr. MG1655 after 18 to 22 hrs; assay type: functional
[14] = system: Escherichia coli; assay: Antimicrobial activity against tolC-deficient Escherichia coli O18:K1:H7 assessed as inhibition of LPS synthesis at 16 ug/mL after 5 hrs by silver staining-based electrophoretic analysis; assay type: functional, organism-based
Method in brief: (§4)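 Exponential LB cultures diluted to 5 × 10⁵ CFU/mL, incubated with compound (from water/DMSO 50/50) at 37 °C about 5 h to OD 0.2−0.4. OD-normalized pellets were PBS-washed, SDS-denatured at 95−100 °C, proteinase K-treated 1 h at 55 °C, and run on 16% SDS-PAGE with silver staining. The lowest dose yielding Re-LPS was recorded.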

[15] = system: Escherichia coli; assay: Antimicrobial activity against acrAB, tolC-deficient Escherichia coli str. K-12 substr. MG1655 assessed as inhibition of LPS synthesis at 2 ug/mL after 5 hrs by silver staining-based electrophoretic analysis; assay type: functional; method in brief: as §4
[16] = Competitive reversible inhibition of Escherichia coli O18:K1 C7 hldE-K expressed in Escherichia coli BL21 using D-manno-heptose 7-phosphate as substrate incubated for 30 mins prior to substrate addition measured after 30 mins by double reciprocal plot analysis in presence of ATP
Method in brief: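 ATP competition on E. coli HldE-K at 2 μM D-manno-heptose 7-phosphate with varied ATP. Initial velocities read by luciferase luminescence and analysed as a double reciprocal plot of 1/v versus 1/[ATP].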

[17] = system: Escherichia coli; assay: Inhibition of Escherichia coli O18:K1 C7 hldE-K expressed in Escherichia coli BL21 using beta-heptose 7-phosphate as substrate incubated for 30 mins prior to substrate addition measured after 30 mins by luminescence assay in presence of Triton-X 100
Method in brief: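 E. coli HldE kinase luminescence assay with Triton-X100 at 100 μM to 1 mM added to test for promiscuous, aggregation-type inhibition. Otherwise 3 nM enzyme, 30 min inhibitor preincubation, and 30 min reaction with heptose 7-phosphate and ATP at room temperature.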

[18] = system: Escherichia coli; assay: Inhibition of Escherichia coli O18:K1 C7 hldE-K expressed in Escherichia coli BL21 using D-manno-heptose 7-phosphate as substrate incubated for 30 mins prior to substrate addition measured after 30 mins by luminescence assay; method in brief: as §2

O=C(O)COc1ccc2sc(CNc3nncc(-c4c(Cl)cccc4Cl)n3)nc2c1
MIC [1]: 32 µg/mL | IC50 [2]: 19 nM | IC50 [3]: 100 nM | IC50 [4]: 41 nM | MIC [5]: > 32 µg/mL | MIC [6]: > 32 µg/mL | IC50 [7]: > 300 µM | MIC [8]: > 32 µg/mL | IC50 [9]: 1800 nM

CO[C@H]1/C=C/O[C@@]2(C)Oc3c(C)c(O)c4c(O)c(c(/C=N/N5CCN(C)CC5)c(O)c4c3C2=O)NC(=O)/C(C)=C\C=C\[C@H](C)[C@H](O)[C@@H](C)[C@@H](O)[C@@H](C)[C@H](OC(C)=O)[C@@H]1C [RIFAMPIN]
MIC [10]: 0.125 µg/mL (≈ 0.152 µM) | MIC [11]: 8 µg/mL (≈ 9.72 µM)

CC[C@H]1OC(=O)[C@H](C)[C@@H](O[C@H]2C[C@@](C)(OC)[C@@H](O)[C@H](C)O2)[C@H](C)[C@@H](O[C@@H]2O[C@H](C)C[C@H](N(C)C)[C@H]2O)[C@](C)(O)C[C@@H](C)C(=O)[C@H](C)[C@@H](O)[C@]1(C)O [ERYTHROMYCIN]
MIC [10]: 0.5 µg/mL (≈ 0.681 µM) | MIC [11]: 32 µg/mL (≈ 43.6 µM)

CN(C)CCOc1ccc2sc(CNc3nncc(-c4c(Cl)cccc4Cl)n3)nc2c1
Activity [12]: > 32 µg/mL | MIC [1]: 4 µg/mL | IC50 [2]: 82 nM | MIC [5]: 16 µg/mL | MIC [6]: > 32 µg/mL | MIC [8]: 32 µg/mL (≈ 67.3 µM)

COc1ccc2sc(CNc3nncc(-c4c(OC)ccc5ccccc45)n3)nc2c1
MIC [1]: > 32 µg/mL | IC50 [2]: 51 nM | MIC [5]: > 32 µg/mL | MIC [6]: > 32 µg/mL | MIC [8]: > 32 µg/mL

COc1ccc2sc(CNc3nncc(-c4c(C)cc(NCCN(C)C)cc4C)n3)nc2c1
MIC [1]: > 32 µg/mL | IC50 [2]: 82 nM | MIC [5]: > 32 µg/mL | MIC [6]: > 32 µg/mL | MIC [8]: > 32 µg/mL

COc1ccc2sc(CNc3nncc(-c4c(C)cccc4O)n3)nc2c1
MIC [1]: 8 µg/mL | IC50 [2]: 69 nM | IC50 [3]: 430 nM | IC50 [4]: 160 nM | MIC [5]: > 32 µg/mL | MIC [6]: > 32 µg/mL | IC50 [7]: > 300 µM | MIC [8]: > 32 µg/mL | IC50 [9]: 9800 nM

Oc1ccc2sc(CNc3nncc(-c4c(O)ccc5ccccc45)n3)nc2c1
Activity [12]: 20 µg/mL | MIC [1]: 0.063 µg/mL | IC50 [2]: 20 nM | IC50 [3]: 85 nM | IC50 [4]: 41 nM | MIC [5]: 2 µg/mL | MIC [6]: > 32 µg/mL | IC50 [7]: > 300 µM | MIC [8]: 2 µg/mL (≈ 4.98 µM) | IC50 [9]: 1300 nM

COc1ccc2sc(CNc3nncc(-c4c(C)cc(NC(C)=O)cc4C)n3)nc2c1
MIC [1]: > 32 µg/mL | IC50 [2]: 240 nM | MIC [5]: > 32 µg/mL | MIC [6]: > 32 µg/mL | MIC [8]: > 32 µg/mL

CS(=O)(=O)NC(=O)COc1ccc2sc(CNc3nncc(-c4c(Cl)cccc4Cl)n3)nc2c1
MIC [1]: > 32 µg/mL | IC50 [2]: 16 nM | MIC [5]: > 32 µg/mL | MIC [6]: > 32 µg/mL | MIC [8]: > 32 µg/mL

O=C(CO)NCCOc1ccc2sc(CNc3nncc(-c4c(Cl)cccc4Cl)n3)nc2c1
MIC [1]: 4 µg/mL | IC50 [2]: 71 nM | MIC [5]: > 32 µg/mL | MIC [6]: > 32 µg/mL | MIC [8]: > 32 µg/mL

COc1ccc2sc(CNc3nncc(-c4c(Cl)cccc4Cl)n3)nc2c1
MIC [1]: > 32 µg/mL | IC50 [2]: 130 nM | IC50 [3]: 2300 nM | IC50 [4]: 1200 nM | MIC [5]: > 32 µg/mL | MIC [6]: > 32 µg/mL | IC50 [7]: > 300 µM | MIC [8]: > 32 µg/mL | IC50 [9]: 13000 nM

NC(=O)COc1ccc2sc(CNc3nncc(-c4c(Cl)cccc4Cl)n3)nc2c1
MIC [1]: > 32 µg/mL | IC50 [2]: 67 nM | MIC [5]: > 32 µg/mL | MIC [6]: > 32 µg/mL | MIC [8]: > 32 µg/mL

COc1ccc2sc(CNc3nncc(-c4c(C)cccc4C)n3)nc2c1
MIC [1]: > 32 µg/mL | IC50 [2]: 360 nM | MIC [5]: > 32 µg/mL | MIC [6]: > 32 µg/mL | MIC [8]: > 32 µg/mL

OCCOc1ccc2sc(CNc3nncc(-c4c(Cl)cccc4Cl)n3)nc2c1
Activity [12]: > 32 µg/mL | MIC [1]: 0.5 µg/mL | IC50 [2]: 18 nM | MIC [5]: 32 µg/mL | MIC [6]: > 32 µg/mL | MIC [8]: 16 µg/mL (≈ 35.7 µM)

CC[C@H]1OC(=O)[C@H](C)C(=O)[C@H](C)[C@@H](O[C@@H]2O[C@H](C)C[C@H](N(C)C)[C@H]2O)[C@](C)(OC)C[C@@H](C)C(=O)[C@H](C)[C@H]2N(CCCCn3cnc(-c4cccnc4)c3)C(=O)O[C@]12C [TELITHROMYCIN]
MIC [10]: 0.25 µg/mL (≈ 0.308 µM) | MIC [11]: 8 µg/mL (≈ 9.85 µM)

CO[C@@H]1[C@@H](OC(N)=O)[C@@H](O)[C@H](Oc2ccc3c(O)c(NC(=O)c4ccc(O)c(CC=C(C)C)c4)c(=O)oc3c2C)OC1(C)C [NOVOBIOCIN]
MIC [10]: 0.5 µg/mL (≈ 0.816 µM) | MIC [11]: 32 µg/mL (≈ 52.2 µM)

NCC(=O)NCCOc1ccc2sc(CNc3nncc(-c4c(Cl)cccc4Cl)n3)nc2c1
Activity [12]: 18 µg/mL | MIC [1]: 4 µg/mL | IC50 [2]: 100 nM | MIC [5]: 32 µg/mL | MIC [6]: > 32 µg/mL | MIC [8]: 32 µg/mL (≈ 63.4 µM)

O=C(COc1ccc2sc(CNc3nncc(-c4c(Cl)cccc4Cl)n3)nc2c1)NCCO
Activity [12]: > 32 µg/mL | MIC [1]: 2 µg/mL | MIC [13]: > 32 µg/mL | IC50 [2]: 49 nM | IC50 [3]: 150 nM | inhibition [14]: Active | IC50 [4]: 76 nM | MIC [5]: 16 µg/mL | MIC [6]: > 32 µg/mL | IC50 [7]: > 300 µM | inhibition [15]: Active | MIC [8]: > 32 µg/mL | IC50 [9]: 1900 nM

COc1ccc2sc(CNc3nncc(-c4cc(-c5ccn[nH]5)ccc4Cl)n3)nc2c1
MIC [1]: > 32 µg/mL | IC50 [2]: 53 nM | MIC [5]: > 32 µg/mL | MIC [6]: > 32 µg/mL | MIC [8]: > 32 µg/mL

Oc1ccc2sc(CNc3nncc(-c4c(Cl)cccc4Cl)n3)nc2c1
MIC [1]: > 32 µg/mL | IC50 [2]: 75 nM | MIC [5]: > 32 µg/mL | MIC [6]: > 32 µg/mL | MIC [8]: > 32 µg/mL

COc1cccc(OC)c1-c1cnnc(NCc2nc3ccccc3s2)n1
Ki [16]: 2500 nM | IC50 [2]: 2000 nM | inhibition [17]: Active | inhibition [18]: Active

COc1cccc(OC)c1-c1cnnc(N(CCCO)Cc2nc3ccccc3s2)n1
IC50 [2]: > 300000 nM
